# High-throughput results: PubChem, The Scripps Research Institute Molecular Screening Center
# PRMT1 inh: PRMT1 methyltransferase inhibitors, primary screen, biochemical, fluorescence polarization; 370,000 tested, 1.3% active; recombinant PRMT1, activity-based probe fluorescence polarization; inhibition, % at 2.79 µM;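 active means inhibition above about 21% made by adding two undisclosed values, limit read from the data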
# Target sequence (Q99873 whole entry, looked up): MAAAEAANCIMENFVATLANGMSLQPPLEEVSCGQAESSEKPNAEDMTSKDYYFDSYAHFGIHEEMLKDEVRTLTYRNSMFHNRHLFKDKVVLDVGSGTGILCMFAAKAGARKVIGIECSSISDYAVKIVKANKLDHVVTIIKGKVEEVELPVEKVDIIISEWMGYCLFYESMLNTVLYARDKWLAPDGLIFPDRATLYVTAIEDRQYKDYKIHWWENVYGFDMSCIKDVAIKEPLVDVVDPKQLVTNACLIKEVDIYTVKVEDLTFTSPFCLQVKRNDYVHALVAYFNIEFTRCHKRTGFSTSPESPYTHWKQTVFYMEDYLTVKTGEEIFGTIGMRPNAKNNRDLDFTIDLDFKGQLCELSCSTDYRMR
# SIAE inh: human SIAE inhibitors, primary screen, biochemical, fluorescence polarization, FP-Rh probe, 1536-well HTS; SIAE FP-Rh probe binding; inhibition, % at 9.66 µM; 370,000 tested, 0.69% active;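 active means inhibition above a cutoff: mean of compounds within the control limits plus 3 SD of those, cut at about 17% in these data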;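 further: 0% = plate median of compound wells and 100% = probe without SIAE protein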
# TCR CD3 inh: inhibitors of human TCR-CD3 interaction, primary screen, biochemical, fluorescence, TAMRA-labeled TCR probe; T-cell receptor (TCR); inhibition, % at 9.4 µM; 360,000 tested, 0.37% active; AID 651800, 2012;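 further: recombinant mutant TCR 2C K166C tagged with TAMRA read by polarization; 0% = receptor in buffer alone and 100% = receptor with positive control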
# HTRA1 inh: HTRA1 serine protease inhibitors, primary screen, biochemical, fluorescence polarization, HTS. Q92743. recombinant HTRA1, FP-rhodamine activity-based probe. inhibition, % at 5.96 µM. 340,000 tested, 0.5% active. AID 504803, 2011; in the data active means inhibition above about 36%;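 further: 0% = enzyme with DMSO and 100% = wells lacking enzyme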
# PAD4 FP inh: human PAD4 inhibitors, primary screen, biochemical, fluorescence polarization, 1536-well format | recombinant PAD4, RCA probe fluorescence polarization | AID 485272, 2010 | Protein-arginine deiminase type-4 (Homo sapiens), Q9UM07 | inhibition, % at 6.36 µM | 330,000 tested, 0.41% active;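 active means percent inhibition above a cutoff equal to the mean of all tested compounds plus 3 SD, cut at about 15% in these data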;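 further: 0% = PAD4 with RCA probe and DMSO and 100% = probe without PAD4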
# ABHD4 inh: ABHD4 inhibitors, primary screen, biochemical, fluorescence polarization, mouse; inhibition, % at 8.92 µM; purified mABHD4, FP-Rh probe fluorescence polarization; (Lyso)-N-acylphosphatidylethanolamine lipase (Mus musculus), Q8VD66; 370,000 tested, 0.54% active;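 active means inhibition exceeding the mean over every tested compound plus 3 SD, cut at about 30% in these data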;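 further: 0% = plate median of compound wells and 100% = S159A mutant with DMSO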
# Target sequence (Q8VD66 whole entry, looked up): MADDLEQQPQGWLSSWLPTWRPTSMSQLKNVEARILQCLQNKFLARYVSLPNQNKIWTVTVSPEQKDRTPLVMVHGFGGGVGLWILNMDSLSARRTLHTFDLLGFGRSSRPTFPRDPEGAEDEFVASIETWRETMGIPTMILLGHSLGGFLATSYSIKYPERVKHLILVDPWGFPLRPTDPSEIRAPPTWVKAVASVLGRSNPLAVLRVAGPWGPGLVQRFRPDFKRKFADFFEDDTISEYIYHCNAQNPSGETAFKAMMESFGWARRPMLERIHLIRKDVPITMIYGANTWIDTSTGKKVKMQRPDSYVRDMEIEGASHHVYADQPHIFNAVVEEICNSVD
#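 Test system: mouse ABHD4 enzyme, wild type. Reagent: FP-Rh fluorescent activity-based probe, added after compound pre-incubation. Timing: pre-incubation 45 min, probe exposure 60 min, at 25 °C. Technique: FP readout, ex 525 nm / em 598 nm. Benchmarks: high control S159A mutant with DMSO, low control median of compound wells.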
# HTRA1 conf: HTRA1 protease inhibitors, retest, confirmation, biochemical, fluorescence polarization; shares compounds with HTRA1 inh; recombinant HTRA1, FP-rhodamine activity-based probe; inhibition, % at 5.96 µM; 1,600 tested, 66% active;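 active means mean inhibition over three repeats above a set limit taken from the earlier primary screen, cut at about 37% in these data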;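 further: 0% = HTRA1 with DMSO and 100% = wells lacking HTRA1; inhibitors block probe binding so polarization drops and inhibition rises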
# BSA TAMRA ctr: compounds interfering with TAMRA-BSA probe, counter-screen for TCR-CD3 interaction inhibitor project, biochemical, fluorescence, TAMRA-labeled BSA; shares compounds with TCR CD3 inh; TAMRA-labeled BSA probe fluorescence counterscreen; inhibition, % at 9.4 µM; 1,200 tested, 10% active; AID 652035, 2013; in the data active means inhibition above about 23%;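 further: 0% = buffer low control and 100% = reference high control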
# TCR-CD3 conf: TCR-CD3 interaction inhibitors, retest, confirmation, biochemical, fluorescence, TAMRA-labeled TCR probe | shares compounds with TCR CD3 inh | TAMRA-labeled TCR probe fluorescence binding assay | inhibition, % at 9.4 µM | 1,200 tested, 48% active | AID 652036, 2013
# PRMT1 inh conf: PRMT1 methyltransferase inhibitors, confirmation, biochemical, fluorescence polarization, triplicate | inhibition, % at 2.79 µM | recombinant His-PRMT1, activity-based probe fluorescence polarization | 3,300 tested, 42% active | shares compounds with PRMT1 inh;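 active means mean inhibition across replicates above the hit cutoff derived for the earlier primary screen, cut at about 22% in these data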
# ABHD4 confirm: ABHD4 inhibitors, retest, confirmation, biochemical, fluorescence polarization, mouse. shares compounds with ABHD4 inh. purified mABHD4, FP-Rh probe fluorescence polarization. inhibition, % at 8.92 µM. 1,800 tested, 55% active;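 active means mean inhibition across replicates above the hit cutoff set in the primary screen, cut at about 30% in these data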;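 further: 0% = wild-type ABHD4 with DMSO and 100% = catalytically dead S159A mutant with DMSO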
# * hit, by the source's call; · = not tested or not shown. Most compounds without a hit are left out; they make up all but 2.9% or so of the library. Unless noted, no stated cut-off is given here; in the data, active means inhibition above about 19%; inactive means the rest.
SMILES,PRMT1 inh,SIAE inh,TCR CD3 inh,HTRA1 inh,PAD4 FP inh,ABHD4 inh,HTRA1 conf,ABHD4 confirm,others
Cc1cc(C)c(C)c(N=Nc2nc3ccccc3n2C)c1C,2,9,5,37*,-2,40*,43*,55*,
O=[N+]([O-])c1cc(Cl)cc(/C=N/NC(=S)Nc2ccc(S(=O)(=O)N3CCOCC3)cc2)c1O,5,13,42*,62*,-8,57*,59*,118*,BSA TAMRA ctr=-5;TCR-CD3 conf=43*
C/C(=N/NC(=O)c1ccc(-c2ccccc2)cc1)c1cc(O)cc(O)c1,0,-1,-3,-7,·,-2,·,·,
O=C(O)c1ccccc1NS(=O)(=O)c1ccc(N/N=C/c2cccc(O)c2O)c([N+](=O)[O-])c1,35*,0,25*,74*,·,86*,78*,77*,BSA TAMRA ctr=-19;TCR-CD3 conf=24*;PRMT1 inh conf=29*
O=C1c2ccccc2C(=O)c2c(O)c(O)cc(O)c21,27*,12,25*,72*,96*,73*,71*,61*,BSA TAMRA ctr=44*;TCR-CD3 conf=34*;PRMT1 inh conf=21
Cc1sc2ncnc(SCC(=O)N3c4ccccc4Sc4ccc(Cl)cc43)c2c1C,0,-1,1,3,2,3,·,·,
O=C1c2ccccc2C(=O)c2c(Nc3ccc(CCO)cc3)ccc(O)c21,-1,12,0,53*,5,48*,81*,75*,
COc1ccc(C)cc1NC(=O)NNC(=O)c1cc2ccccc2cc1O,-1,5,22*,42*,-8,5,35,·,BSA TAMRA ctr=-2;TCR-CD3 conf=26*
CC1OC(Nc2cccc3ccccc23)C(O)C(O)C1O (stereo not given),29*,1,-3,43*,-17,36*,12,1,
OCCCN1CCC2(CCC(c3ccccc3)CC2)C1 (stereo not given),-4,1,·,·,·,-1,·,·,
Cc1ccc(NC(=O)c2[nH]cnc2C(=O)NN)cc1,2,-21,-5,-15,7,-25,·,·,
O=C(CSc1nnc(-c2cccnc2)n1Cc1ccco1)Nc1ccc(Cl)c(Cl)c1,7,-5,·,·,·,-11,·,·,
Cc1ccc(S(=O)(=O)N2CCN(C(=O)c3cccn3C)CC2)cc1,-4,5,·,·,·,2,·,·,
O=C(CCl)N1c2ccccc2OCC1c1ccccc1 (stereo not given),-3,4,2,1,2,0,·,·,
Cc1nc(Nc2ccc(Cl)cc2)c2nnn(Cc3ccccc3)c2n1,-2,1,3,-9,-5,0,·,·,
O=C1C(NS(=O)(=O)c2cccs2)=C(N2CCN(c3cccc(Cl)c3)CC2)C(=O)c2ccccc21,11,7,-5,58*,-12,55*,75*,56*,
Cc1nc2ccc(-c3nc4ccc(N)cc4[nH]3)cc2[nH]1,3,6,-13,6,-11,8,·,·,
COC(=O)[C@]12C[C@H](CC(=O)N3CCC(c4ccccc4)CC3)C(=O)N(Cc3ccc(Cl)cc3Cl)C1=C[C@H](COCc1ccccc1)O[C@@H]2C,3,-4,·,·,·,-5,·,·,
Oc1ccc(-c2nc(-c3ccc(O)c(O)c3)cs2)cc1,19,11,-3,55*,1,33*,55*,32*,
COc1ccc(CC(=O)Nc2ccc(C)cc2S(=O)(=O)N2CCOCC2)cc1OC,1,7,·,·,·,4,·,·,
Cc1ccc(-n2c3c(c(=O)[nH]c2=O)C(NS(=O)(=O)c2ccc(C)cc2)(C(F)(F)F)C(=O)N3)cc1 (stereo not given),0,-5,-4,1,0,-13,·,·,
COc1ccc(Cn2c(NC(=O)c3ccccc3)nc(Cc3ccccc3)c2Cc2ccccc2)cc1,-12,-5,·,·,·,6,·,·,
CCC(C)NC(=O)Nc1ccc(Br)cc1 (stereo not given),-3,-1,7,5,0,-2,·,·,
CC(=O)Nc1ccc(C(=O)OCC(=O)c2cccc([N+](=O)[O-])c2)cc1,-3,1,2,-5,-1,0,·,·,
COC(=O)[C@]12C[C@H](CC(=O)N3CCN(C(=O)C4CC4)CC3)C(=O)N(CCc3ccc(OC)c(OC)c3)C1=C[C@H](C(C)(C)C)O[C@@H]2C,1,-5,·,·,·,5,·,·,
SMILES,PRMT1 inh,SIAE inh,TCR CD3 inh,HTRA1 inh,PAD4 FP inh,ABHD4 inh,HTRA1 conf,ABHD4 confirm,others
CCc1ccc(/C=C/C(=O)c2cc(Br)ccc(=O)c2O)cc1,32*,13,-7,67*,-8,38*,66*,10,PRMT1 inh conf=19
CC(=O)N1CCN(c2ccc(NCc3cccc4ccccc34)cc2)CC1,-2,10,3,37*,5,30*,26,8,
Cc1ccc(/C=C2\SC(=S)N(CCC(=O)NNC(=O)c3ccccc3O)C2=O)cc1,0,6,29*,38*,-5,13,59*,·,BSA TAMRA ctr=-9;TCR-CD3 conf=33*
O=C(O)c1ccccc1NS(=O)(=O)c1ccc(NNC(=S)Nc2ccc(OC(F)F)cc2)c([N+](=O)[O-])c1,23*,8,2,67*,·,72*,118*,140*,
O=[N+]([O-])c1cc2c(cc1C=Nc1ccccc1)OCO2,·,·,·,51*,-13,·,4,·,
Cc1cc(C(=O)NNC(=O)c2ccc(S(=O)(=O)N(C)C)cc2)c(C)o1,0,-10,7,2,-1,5,·,·,
COc1ccc(N2C3=C(CC4=C2CCCC4=O)C(=O)CCC3)cc1,10,14,2,76*,7,59*,68*,16,
COc1ccccc1C(=O)N1CCC2CCN(C(=O)OC(C)(C)C)C2C1 (stereo not given),-6,-8,-4,·,·,-4,·,·,
O=C(O)C1Nc2c(O)cc(Cl)c([N+](=O)[O-])c2C2C=CCC12 (stereo not given),36*,53*,91*,66*,-4,61*,63*,·,BSA TAMRA ctr=-19;TCR-CD3 conf=51*
